From ChEMBL document CHEMBL4400539, “Discovery of a Novel Chemotype of Histone Lysine Methyltransferase EHMT1/2 (GLP/G9a) Inhibitors: Rational Design, Synthesis, Biological Evaluation, and Co-crystal Structure” (J Med Chem, 2019) come the findings set out here.

As a reminder, the pKd is −log10 of the Kd, conventionally taken in molar units. A low value points to a large Kd.

Data set [1] has as its target T1, Lysine-specific demethylase 4A (Homo sapiens) (UniProt O75164).
T1 sequence (whole entry): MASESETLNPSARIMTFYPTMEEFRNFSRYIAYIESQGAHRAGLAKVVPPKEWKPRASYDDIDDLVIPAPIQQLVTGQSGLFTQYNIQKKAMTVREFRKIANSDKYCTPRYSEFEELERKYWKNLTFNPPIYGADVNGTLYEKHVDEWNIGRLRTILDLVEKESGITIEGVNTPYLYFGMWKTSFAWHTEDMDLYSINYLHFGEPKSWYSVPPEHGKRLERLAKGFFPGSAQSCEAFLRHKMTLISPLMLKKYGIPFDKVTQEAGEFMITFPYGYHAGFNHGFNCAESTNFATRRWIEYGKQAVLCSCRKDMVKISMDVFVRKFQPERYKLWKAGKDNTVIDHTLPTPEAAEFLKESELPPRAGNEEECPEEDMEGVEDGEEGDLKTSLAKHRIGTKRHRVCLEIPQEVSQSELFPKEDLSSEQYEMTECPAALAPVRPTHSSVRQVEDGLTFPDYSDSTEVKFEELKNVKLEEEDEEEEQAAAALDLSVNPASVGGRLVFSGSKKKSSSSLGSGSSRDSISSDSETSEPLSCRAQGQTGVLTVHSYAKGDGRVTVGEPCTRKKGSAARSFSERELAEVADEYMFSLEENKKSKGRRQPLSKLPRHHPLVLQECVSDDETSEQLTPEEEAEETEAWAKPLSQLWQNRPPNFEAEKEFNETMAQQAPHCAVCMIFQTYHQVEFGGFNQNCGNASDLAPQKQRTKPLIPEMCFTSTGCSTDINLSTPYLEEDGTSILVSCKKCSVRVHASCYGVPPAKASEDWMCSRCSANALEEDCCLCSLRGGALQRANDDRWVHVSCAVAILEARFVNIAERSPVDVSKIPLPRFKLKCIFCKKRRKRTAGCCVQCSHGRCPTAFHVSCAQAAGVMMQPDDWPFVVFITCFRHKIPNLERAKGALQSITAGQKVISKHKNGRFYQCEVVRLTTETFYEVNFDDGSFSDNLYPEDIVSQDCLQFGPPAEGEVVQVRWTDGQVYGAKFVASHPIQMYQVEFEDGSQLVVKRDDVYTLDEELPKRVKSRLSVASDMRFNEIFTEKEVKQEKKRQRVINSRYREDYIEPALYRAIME
The experiment in a line: Inhibition of recombinant human JMJD2A at 10 to 25 uM using biotinylated-Histone H3 peptide (1 to 21 residues) as substrate preincubated for 30 mins followed by substrate addition and measured after 60 mins in presence of SAM by AlphaLISA assay relative to control. (In general: In Alpha technology, singlet oxygen from a donor bead excites a nearby acceptor bead.)

Data set [2] relates to MCF7. Description: Cytotoxicity against human MCF7 cells assessed as reduction in cell viability at 0.05 to 50 uM after 48 to 72 hrs by MTT assay. The format is cell-based. The following applies: mcf7, 50 µM. The essentials: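 MCF-7, MDA-MB-231 and U-343 cells exposed 24, 48 and 72 h to 0.05, 0.5, 5 and 50 μM compound; viability by MTT reduction to formazan versus vehicle; mean ± SD of at least three independent experiments.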
On the technique in general: Formazan colour is commonly taken as a measure of viable cells.

Data set [3] addresses T2, Histone-lysine N-methyltransferase EHMT2 (Homo sapiens, UniProt Q96KQ7).
T2 sequence (Q96KQ7 whole entry): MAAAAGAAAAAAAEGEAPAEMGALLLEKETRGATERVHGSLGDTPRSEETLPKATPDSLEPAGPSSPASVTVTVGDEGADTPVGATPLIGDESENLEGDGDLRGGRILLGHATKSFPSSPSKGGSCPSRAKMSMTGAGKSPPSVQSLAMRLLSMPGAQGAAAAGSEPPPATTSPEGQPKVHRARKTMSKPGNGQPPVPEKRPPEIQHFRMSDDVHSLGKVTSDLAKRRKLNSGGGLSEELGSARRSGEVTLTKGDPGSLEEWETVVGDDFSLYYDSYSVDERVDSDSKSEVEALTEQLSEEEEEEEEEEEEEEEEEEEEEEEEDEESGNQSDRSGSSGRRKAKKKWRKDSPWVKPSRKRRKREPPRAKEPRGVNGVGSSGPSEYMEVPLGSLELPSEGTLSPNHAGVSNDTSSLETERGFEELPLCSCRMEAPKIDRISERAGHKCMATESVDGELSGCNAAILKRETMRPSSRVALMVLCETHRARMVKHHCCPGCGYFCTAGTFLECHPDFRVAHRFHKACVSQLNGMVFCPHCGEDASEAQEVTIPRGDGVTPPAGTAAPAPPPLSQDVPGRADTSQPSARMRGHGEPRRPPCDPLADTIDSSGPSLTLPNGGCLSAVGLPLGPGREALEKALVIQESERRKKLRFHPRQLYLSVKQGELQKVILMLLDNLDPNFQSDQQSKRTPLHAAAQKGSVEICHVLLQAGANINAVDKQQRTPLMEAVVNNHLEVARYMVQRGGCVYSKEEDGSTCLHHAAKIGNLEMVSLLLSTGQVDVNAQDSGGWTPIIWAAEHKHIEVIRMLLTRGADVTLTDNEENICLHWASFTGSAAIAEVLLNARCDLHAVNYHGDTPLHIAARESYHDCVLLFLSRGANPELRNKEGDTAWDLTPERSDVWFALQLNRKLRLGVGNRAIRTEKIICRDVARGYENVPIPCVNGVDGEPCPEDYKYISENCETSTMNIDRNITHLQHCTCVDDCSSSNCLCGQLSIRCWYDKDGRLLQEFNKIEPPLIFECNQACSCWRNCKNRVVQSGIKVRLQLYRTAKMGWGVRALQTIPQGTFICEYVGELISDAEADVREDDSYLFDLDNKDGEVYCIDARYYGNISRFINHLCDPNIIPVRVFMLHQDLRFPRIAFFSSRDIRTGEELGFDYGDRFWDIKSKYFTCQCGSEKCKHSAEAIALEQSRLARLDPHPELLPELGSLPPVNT
Description: Binding affinity to human His-tagged G9a expressed in Escherichia coli Rosetta (DE3) after 30 mins by MST binding assay.

The nature of data set [4]: Apparent permeability of the compound after 24 hrs by PAMPA. Format: ADME.
Data set [5] concerns the target Protein arginine N-methyltransferase 3 (Homo sapiens) (UniProt O60678). The experiment in a line: Inhibition of recombinant human PRMT3 at 10 to 25 uM using biotinylated-Histone H4 peptide (1 to 21 residues) as substrate preincubated for 30 mins followed by substrate addition and measured after 60 mins in presence of SAM by AlphaLISA assay relative to control. The gist of the method: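 Biotinylated H4(1–21) peptide plus SAM then added for 60 min: PRMT1 0.9 nM, peptide 100 nM, SAM 2 μM; PRMT3 23 nM, peptide 50 nM, SAM 10 μM. Anti-H4R3me AlphaLISA; 10 and 25 μM; three experiments, mean ± SD.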

The structures appear in SMILES notation. pKd: −log10 of the molar value. Calls of active or inactive are those of the source. The rule behind the calls is not given here.

Sequence of Protein arginine N-methyltransferase 3 (Homo sapiens) (O60678 2-531 limits assumed): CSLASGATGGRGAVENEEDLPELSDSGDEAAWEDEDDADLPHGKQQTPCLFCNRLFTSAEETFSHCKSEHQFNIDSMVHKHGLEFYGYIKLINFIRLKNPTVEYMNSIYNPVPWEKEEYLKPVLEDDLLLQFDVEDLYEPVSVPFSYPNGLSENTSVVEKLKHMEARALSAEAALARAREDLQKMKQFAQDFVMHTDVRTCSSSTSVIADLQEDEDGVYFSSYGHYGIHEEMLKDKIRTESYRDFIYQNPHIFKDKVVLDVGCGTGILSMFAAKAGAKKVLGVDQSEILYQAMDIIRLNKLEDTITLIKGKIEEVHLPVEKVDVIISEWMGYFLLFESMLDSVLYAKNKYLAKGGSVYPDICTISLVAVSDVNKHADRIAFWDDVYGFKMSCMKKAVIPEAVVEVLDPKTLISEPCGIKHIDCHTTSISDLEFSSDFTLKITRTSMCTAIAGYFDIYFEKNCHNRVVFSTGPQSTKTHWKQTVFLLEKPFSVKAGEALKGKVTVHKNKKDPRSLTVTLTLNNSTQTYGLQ

On to `COc1cc2c(cc1OCCCN1CCCC1)N=C(C1CCCCC1)CN=C2NC1CCN(C(C)C)CC1`, for which the inhibition entry in data set [1] and in data set [5] was “inactive” in each case. In data set [2], the Activity entry is “Toxic”. This molecule also had a pKd in data set [3] of 5.95. Besides, the Papp in data set [4] is reported as 4.8 ×10⁻⁷ cm/s.
